ChEMBL document CHEMBL3351873, “Synthesis, biological evaluation and molecular docking of novel chalcone-coumarin hybrids as anticancer and antimalarial agents” (Eur J Med Chem, 2014)
Activity calls are given as the source filed them. The rule behind the calls is not given here.

How the values were obtained:
[1] = system: Plasmodium falciparum; experiment: Antimalarial activity against multidrug-resistant Plasmodium falciparum K1 after 24 hrs by [3H]hypoxanthine incorporation assay; assay type: functional, organism-based
Procedure, shortened: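 P. falciparum K1 kept in RPMI 1640 with 20 mM HEPES, NaHCO₃, 10% human serum and 3% erythrocytes at 37 °C under 3% CO₂, passaged daily. Early ring-stage parasites (1% parasitemia, 1.5% erythrocytes) were exposed to compound (0.1% DMSO final) for 24 h. [3H]hypoxanthine was then added for a further 24 h. Incorporation was counted by scintillation and expressed as percent parasite growth.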

[2] = (§1) Cytotoxicity against human HuCCa1 cells assessed as reduction in cell viability after 48 hrs by MTT assay; assay type: functional, cell-based; settings: HuCC-A1, 48 h
Procedure, shortened: (§2)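 Adherent cells plated at 10,000–20,000 cells/well and allowed 24 h at 37 °C (5% CO₂) before an equal volume of medium with serially diluted compound was added. Etoposide and/or doxorubicin were positive controls and DMSO the negative control. After a further 48 h, surviving cells were measured by MTT. IC50 is the concentration giving 50% growth inhibition relative to the DMSO control.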

[3] = system: Vero; experiment: Cytotoxicity against african green monkey Vero cells assessed as reduction in cell viability after 4 days by green fluorescent protein detection method; assay type: cell-based; settings: chlorocebus sabaeus, 96 h
Procedure, shortened: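 GFP-expressing Vero cells (stably transfected with pEGFP-N1) seeded at 3.3 × 10⁴ cells/mL onto compounds prediluted in 0.5% DMSO; 4 days at 37 °C, 5% CO₂. Fluorescence read at ex 485/em 535 nm, day-0 background subtracted. IC50 from dose-response curves over 6 concentrations (3-fold serial dilutions). Ellipticine positive control, 0.5% DMSO negative control.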

[4] = system: HepG2; experiment: Cytotoxicity against human HepG2 cells assessed as reduction in cell viability after 48 hrs by MTT assay; assay type: functional, cell-based; settings: for IC50: HepG2, 48 h; procedure, shortened: as §2
[5] = system: A549; experiment: Cytotoxicity against human A549 cells assessed as reduction in cell viability after 48 hrs by MTT assay; assay type: functional, cell-based; settings: for IC50: A549, 48 h; procedure, shortened: as §2
[6] = (§3) Cytotoxicity against human MOLT3 cells assessed as reduction in cell viability after 48 hrs by XTT assay; assay type: functional, cell-based; settings: MOLT-3, 48 h
Procedure, shortened: (§4)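 Suspension cells plated at 10,000–20,000 cells/well and pre-incubated 24 h at 37 °C, 5% CO₂. Serial compound dilutions were added in an equal volume of medium, with etoposide and/or doxorubicin as positive controls and DMSO as negative control, then incubated 48 h more. Viable cells were read by XTT. IC50 is taken as 50% growth inhibition versus the DMSO control.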

[7] = system: MOLT-3; experiment: as §3; assay type: functional, cell-based; procedure, shortened: as §4
[8] = system: HuCC-A1; experiment: as §1; assay type: functional, cell-based; procedure, shortened: as §2
[9] = system: HepG2; experiment: Ratio of etoposide IC50 to compound IC50 for human HepG2 cells assessed as reduction in cell viability after 48 hrs by MTT assay; assay type: functional
[10] = Plasmodium falciparum, K1, read-out: IC50

Structure (SMILES) | IC50 [1, 10] [µM] | IC50 [2] [µM] | Activity [3] | Activity [4] | Activity [5] | IC50 [6] [µM] | IC50 [4] [µM] | IC50 [1] | IC50 [5] [µM] | Activity [7] | Activity [8] | IC50 [3] [µM] | Ratio IC50 [9]
C[C@H]1[C@@H](O)O[C@@H]2O[C@@]3(C)CC[C@H]4[C@H](C)CC[C@@H]1[C@@]24OO3 [ARTENIMOL] | 0.0011 |  |  |  |  |  |  |  |  |  |  |  | 
COc1ccc(/C=C/C(=O)c2cccc(-n3cc(COc4cc(=O)oc5ccccc45)nn3)c2)c(OC)c1OC | 7.47 | 6.13 | Non-toxic | inactive | inactive | 1.13 |  |  |  |  |  |  | 
COc1cccc(/C=C/C(=O)c2ccc(-n3cc(COc4ccc5ccc(=O)oc5c4)nn3)cc2)c1OC |  | 4.81 | Non-toxic |  |  |  | 8.18 | Not Active | 7.95 | inactive |  |  | 
COc1cc([C@@H]2c3cc4c(cc3[C@@H](O[C@@H]3O[C@@H]5CO[C@@H](C)O[C@H]5[C@H](O)[C@H]3O)[C@H]3COC(=O)[C@H]23)OCO4)cc(OC)c1O [ETOPOSIDE] |  |  |  |  |  | 0.051 |  |  |  |  |  |  | 
COc1ccc(/C=C/C(=O)c2ccc(-n3cc(COc4ccc5ccc(=O)oc5c4)nn3)cc2)c(OC)c1OC |  |  | Non-toxic | inactive | inactive | 22.5 |  | Not Active |  |  | inactive |  | 
COc1ccc(/C=C/C(=O)c2ccc(-n3cc(COc4cc(=O)oc5ccccc45)nn3)cc2)c(OC)c1OC | 1.6 |  | Non-toxic |  | inactive | 12.3 | 22.9 |  |  |  | inactive |  | 
COc1ccc(/C=C/C(=O)c2cccc(-n3cc(COc4ccc5ccc(=O)oc5c4)nn3)c2)c(OC)c1OC | 13 |  | Non-toxic | inactive | inactive | 3.89 |  |  |  |  | inactive |  | 
COc1ccc(/C=C/C(=O)c2cccc(-n3cc(COc4cc(=O)oc5ccccc45)nn3)c2)cc1OC |  | 38.6 | Non-toxic | inactive | inactive | 3.91 |  | Not Active |  |  |  |  | 
COc1cc(/C=C/C(=O)c2ccc(-n3cc(COc4cc(=O)oc5ccccc45)nn3)cc2)cc(OC)c1OC |  |  | Non-toxic | inactive | inactive | 6.58 |  | Not Active |  |  | inactive |  | 
COc1cc(/C=C/C(=O)c2ccc(-n3cc(COc4ccc5ccc(=O)oc5c4)nn3)cc2)cc(OC)c1OC |  |  | Non-toxic | inactive | inactive | 79.5 |  | Not Active |  |  | inactive |  | 
COc1cccc(/C=C/C(=O)c2cccc(-n3cc(COc4cc(=O)oc5ccccc45)nn3)c2)c1OC | 4.73 | 2.36 |  |  |  | 0.53 | 4.26 |  | 18.1 |  |  | 3.91 | 7
COc1cccc2c1C(=O)c1c(O)c3c(c(O)c1C2=O)C[C@@](O)(C(=O)CO)C[C@@H]3O[C@H]1C[C@H](N)[C@H](O)[C@H](C)O1 [DOXORUBICIN] |  | 0.83 |  |  |  |  |  |  |  |  |  |  | 
COc1cccc(/C=C/C(=O)c2cccc(-n3cc(COc4ccc5ccc(=O)oc5c4)nn3)c2)c1OC | 6.63 | 11.1 |  |  |  | 5.16 | 15.7 |  | 31.4 |  |  | 35 | 
COc1ccc(/C=C/C(=O)c2cccc(-n3cc(COc4ccc5ccc(=O)oc5c4)nn3)c2)cc1OC |  | 33.4 | Non-toxic | inactive | inactive | 3.12 |  | Not Active |  |  |  |  | 
Cc1c2ccncc2c(C)c2c1[nH]c1ccccc12 [ELLIPTECINE] |  |  |  |  |  |  |  |  |  |  |  | 1.94 | 
